Data set [1] deals with Escherichia coli. Nature of the data set: Antibacterial activity against uropathogenic Escherichia coli UTI89 assessed as degradation of preexisting biofilm after 24 hrs by microscopy. The class given is functional, organism-based. Put shortly:
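UTI89 diluted 1:100 into M9 medium and grown statically 48 h at 37°C in microtiter wells. Nonadherent cells removed, fresh M9 ± drug added for 24 h, using the higher of two tested concentrations. Viable bacteria in biofilms visualized by Live/Dead BacLight staining and microscopy.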

For data set [2], the system named is Escherichia coli. Nature of the data set: Antibacterial activity against uropathogenic Escherichia coli UTI89 infected in CBA/J mouse assessed as decrease in bacterial invasion into layers of urothelium at 1 mg/kg, po administered on day 3 postinfection daily for 3 days measured on day 9 post-inoculation in presence of Triton X-100. Type of data set: functional, organism-based. On the set-up: dose 1 mg/kg.

The subject of data set [3] is Escherichia coli. Nature of the data set: Antibacterial activity against uropathogenic Escherichia coli UTI89 assessed as inhibition of biofilm formation after 24 hrs by microtiterplate-based assay. Type of data set: functional, organism-based. Put shortly: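 Biofilms of UTI89 formed for 48 h at 37°C without shaking in M9 (1:100 inoculum, triplicate wells). Fresh M9 ± drug (higher of two tested concentrations) then added for 24 h. Biomass stained with 0.1% crystal violet, solubilized in DMSO, read at A562, and expressed relative to untreated controls. Three independent experiments.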

Data set [4] deals with 5637. Nature of the data set: Cytotoxicity against human 5637 cells assessed as mild induction of cell death by trypan blue exclusion assay. The class given is cell-based. Put shortly: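 Integrity of 5637 cells after drug treatment assessed by 0.4% trypan blue exclusion, following a standard protocol.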
Data set [5] has as its system Escherichia coli. Nature of the data set: Antibacterial activity against uropathogenic Escherichia coli UTI89 infected in human 5637 cells assessed as decrease in intracellular bacterial level at 700 to 1000 ug/ml after 12 hrs by serial dilution method. The class given is functional, organism-based. Put shortly: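 Confluent 5637 monolayers in triplicate infected with UTI89 (24-h static LB culture, type 1 pili) at MOI ~15 and spun 600 × g for 5 min. After 2 h: gentamicin 100 μg/ml for 2 h, then 10 μg/ml for 14 h. Then 12 h with drug at two concentrations. Cells lysed in 0.4% Triton X-100 and plated on LB agar. Titers expressed relative to 800 μg/ml gentamicin. ≥3 independent assays.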

The test system of data set [6] is Escherichia coli. Nature of the data set: Antibacterial activity against uropathogenic Escherichia coli UTI89 infected in CBA/J mouse assessed as decrease in bacterial load in bladder at 1 mg/kg, po administered on day 3 postinfection daily for 3 days measured on day 9 post-inoculation. The class given is functional, organism-based. Further details: dose 1 mg/kg. The settings on record: Urinary bladder. The method in brief:
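Female CBA/J mice, 7–8 weeks old, inoculated transurethrally with ~10^7 CFU UTI89 (24-h static LB culture) in 50 μl PBS. From day 3, one oral gavage daily for 3 days, 50 μl; controls given water. On day 9, bladders homogenized in PBS with 0.025% Triton X-100 and plated on LB agar for CFU. 11 mice from two experiments; Mann-Whitney U test.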

Data set [7] is described as follows: Drug level in Escherichia coli UTI89-infected CBA/J mouse urine at 1 mg/kg, po after 2 hrs. The class given is ADME, organism-based. Further details: dose 1 mg/kg, route oral. The settings on record: in vivo. Put shortly:
(§1)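 Urine collected by gentle bladder pressure 2 h after oral dosing of UTI89-infected CBA/J mice. 10 μl spotted on 7-mm filter discs, placed on fresh UTI89 lawns on LB agar. Clearance diameter measured after 24 h at 37°C. Urine drug level calculated from standard curves of discs holding known antibiotic concentrations.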

For data set [8], the system named is 5637. Nature of the data set: Cytotoxicity against human 5637 cells assessed as mild induction of cell death by LDH release assay. Type of data set: cell-based.
Data set [9] deals with Escherichia coli. Nature of the data set: Antibacterial activity against uropathogenic Escherichia coli UTI89 isolated from urine samples of infected CBA/J mouse after 24 hrs by disk diffusion assay. Type of data set: functional, organism-based. Put shortly: as §1
Background: Agar diffusion results depend on both activity and mobility in agar.

Data set [10] relates to Escherichia coli. Nature of the data set: Antibacterial activity against uropathogenic Escherichia coli UTI89 infected in CBA/J mouse assessed as decrease in bacterial invasion into layers of urothelium at 1 mg/kg, po administered on day 3 postinfection daily for 3 days measured on day 9 post-inoculation. Type of data set: functional, organism-based. Further details: dose 1 mg/kg.

Calls of active or inactive are those of the source. The rule behind the calls is not given here.

In the case of `C[C@@H]1O[C@@H]1P(=O)(O)O` [FOSFOMYCIN], the result with Escherichia coli [1] and in the data set on Escherichia coli [9] was Active. Also, the inhibition entry in the data set on Escherichia coli [2] and in the data set on Escherichia coli [5] was “Active” throughout. The Biofilm inhibition activity entry in the data set on Escherichia coli [3] is “Active”. For the same molecule, the Activity entry with 5637 [4] and in the data set on 5637 [8] was “Toxic” each time. For the same molecule, the inhibition result with Escherichia coli [6] and in the data set with Escherichia coli [10] was “inactive” each time. Moreover, the Drug uptake in data set [7] worked out at 4 µg/mL.

(Values after ChEMBL document CHEMBL1255465, “Persistence of uropathogenic Escherichia coli in the face of multiple antibiotics” (Antimicrob Agents Chemother, 2010).)
